# Reference: PubChem BioAssay AID623974 (Vanderbilt High Throughput Screening Facility, 2012)
# Active and inactive are the calls of the source. No rule for the calls is given here.
# Biological target: G protein-activated inward rectifier potassium channel 2 (Homo sapiens) + G protein-activated inward rectifier potassium channel 3 (Homo sapiens) (UniProt P48051+Q92806)
# Assay: GIRK2/3 channel activators by patch clamp, confirmation, GIRK activator project, HEK-293 hGIRK2/3, whole-cell voltage clamp, Ba2+-sensitive current (AID 623974)
# Details: HEK-293 hGIRK2/3, whole-cell voltage clamp current; series mostly up to 11 µM
# How it was run: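 System: stable hGIRK2/3 HEK-293 cells. Dosing: compound concentration series fitted by four-parameter logistic curve. Schedule: patch recordings 24–72 h after cell plating. Signal: whole-cell patch clamp, -70 mV holding, barium subtraction.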
# G protein-activated inward rectifier potassium channel 2 (Homo sapiens) + G protein-activated inward rectifier potassium channel 3 (Homo sapiens), sequence (P48051 whole entry, looked up): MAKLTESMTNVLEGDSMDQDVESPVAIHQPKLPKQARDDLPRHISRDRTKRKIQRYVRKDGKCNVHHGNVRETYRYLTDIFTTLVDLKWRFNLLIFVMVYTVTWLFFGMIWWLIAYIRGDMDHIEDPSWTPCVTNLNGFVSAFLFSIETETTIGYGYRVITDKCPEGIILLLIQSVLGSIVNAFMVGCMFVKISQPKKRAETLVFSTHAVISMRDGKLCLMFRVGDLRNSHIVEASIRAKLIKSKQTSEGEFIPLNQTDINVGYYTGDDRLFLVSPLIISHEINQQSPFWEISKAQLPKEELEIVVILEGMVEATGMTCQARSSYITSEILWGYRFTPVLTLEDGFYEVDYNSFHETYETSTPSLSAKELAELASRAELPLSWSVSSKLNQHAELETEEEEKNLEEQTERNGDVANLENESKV
# G protein-activated inward rectifier potassium channel 2 (Homo sapiens) + G protein-activated inward rectifier potassium channel 3 (Homo sapiens), sequence (Q92806 whole entry, looked up): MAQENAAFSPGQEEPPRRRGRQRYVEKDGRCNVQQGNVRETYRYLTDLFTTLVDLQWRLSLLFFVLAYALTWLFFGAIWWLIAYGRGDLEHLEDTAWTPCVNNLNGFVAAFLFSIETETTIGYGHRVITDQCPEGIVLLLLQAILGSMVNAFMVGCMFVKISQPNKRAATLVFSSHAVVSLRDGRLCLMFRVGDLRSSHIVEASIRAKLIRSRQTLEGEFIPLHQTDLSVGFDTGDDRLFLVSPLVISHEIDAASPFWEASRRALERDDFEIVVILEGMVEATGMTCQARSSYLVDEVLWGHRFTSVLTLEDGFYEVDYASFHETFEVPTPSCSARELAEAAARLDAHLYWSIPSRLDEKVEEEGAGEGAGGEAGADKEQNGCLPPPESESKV
structure (smiles),measurement,value
Cc1cc(NC(=O)Nc2ccc(F)c(F)c2)n(-c2ccccc2)n1,outcome,inactive
